High-throughput results (PubChem BioAssay)
In the library only some 2% were active in any assay of this set; here they are far more common.
PLK1 PBD inh = blocks phosphopeptide binding to human Plk1 polo box domain | P53350 | 0.13% of 97,000 active | AID 693 | inhibition, %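 (tested at about 20 µM)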 | Plk1 PBD phosphopeptide binding, fluorescence polarization; in the data active = inhibition above about 34%, passing the limit was not always enough
PLK1 kinase inh = inhibitors of human PLK1 kinase; 0.53% of 97,000 active; P53350; AID 619; recombinant PLK1 kinase, TR-FRET peptide phosphorylation; inhibition, % at 10 µM;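 active = inhibition of 50% or more in the single-concentration screen; inactive = inhibition below 50%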;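 note: 0% = DMSO max control and 100% = H-89 dihydrochloride min control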
PTPN22 act = LYP (human) phosphatase activation. activation, % at 2 µM. recombinant LYP, DiFMUP fluorescence; 0 = plate median, 100 = signal doubled. Q9Y2R2. AID 697. 0.11% of 96,000 active;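 active = activation at 2 µM above a set limit, the mean plus 5 SD, cut at about 37% in these data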
HIV Rev-RRE inh = HIV Rev-RRE protein-RNA interaction inhibition; Rev peptide-RRE RNA binding, FRET; inhibition, % at 8 µM; 0.79% of 97,000 active;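 active = inhibition above the screen-wide mean plus 3 SD, cut at about 35% in these data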;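 note: 0% = median DMSO wells and 100% = median Neomycin B control wells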
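Assay system: Labelled RRE RNA duplex and labelled Rev peptide | Times: 5 min preincubation and 15 min binding, 25 °C | Detection: FRET, ex 480 nm, em 540 and 671 nm | Evaluation: % inhibition of FRET ratio versus controls | Benchmarks: DMSO wells as 0% and neomycin B wells as 100% inhibition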
LYP inh 2 = inhibitors of human LYP (PTPN22) phosphatase | Q9Y2R2 | recombinant LYP catalytic domain, DiFMUP fluorescence | inhibition, % at 2 µM | 0.21% of 96,000 active | AID 640;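 active = inhibition at 2 µM at or above a set limit, the screen mean plus 3 SD, cut at about 24% in these data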;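 note: 0% = DMSO with enzyme and 100% = enzyme fully blocked by orthovanadate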
EphB4 antag = antagonists of human EphB4-ephrin-B2 interaction; inhibition, % at 7 µM; EphB4 LBD / TNYL-RAW-Alexa532 peptide, fluorescence polarization; 0.15% of 97,000 active;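 active = inhibition above the screen-wide mean inhibition plus 3 SD, cut at about 15% in these data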;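 note: 0% = DMSO wells and 100% = excess unlabeled TNYL-RAW peptide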
Starred values were filed as active, the others as inactive; / = not tested or not shown; [ ] = dose if it differs, or a comment.

SMILES | PLK1 PBD inh | PLK1 kinase inh | PTPN22 act | HIV Rev-RRE inh | LYP inh 2 | EphB4 antag
COC(=O)C1C2C=CC3(CN(Cc4ccco4)C(=O)C13)O2 (stereo not given) | -3 | -8 | -2 | 10 | 1 | 8
COc1ccc(NC(=O)C2CCCO2)cc1Cl (stereo not given) | -9 | -6 | -25 | 8 | 24* | -1
O=C(CSc1nnc2scc(-c3ccccc3)n12)c1ccc2c(c1)OCCO2 | -26 | 59* | / | 6 | / | -9
S=C1NNC2(NN1)C1CC3CC(C1)CC2C3 | -7 | 56* | 5 | 6 | -8 | 3
CCOC(=O)C1CCCN(C(=O)CNS(=O)(=O)c2ccc(Br)s2)C1 (stereo not given) | -26 | -2 | -8 | -4 | 4 | 3
Cc1ccc(-c2nnc(SCC(=O)Nc3nccs3)n2N)cc1 | -21 | 63* | 10 | 3 | -11 | 5
COc1cnc(-c2ccccn2)nc1Sc1ccc(Cl)cc1 | 27 | -40 | -28 | 5 | 30* | -2
CCOc1ccc(C(=O)NCC2OCCc3ccccc32)cc1 (stereo not given) | -5 | -8 | -7 | 5 | 7 | -5
COc1ccc(-c2cn(/N=C/c3ccc(Cl)cc3Cl)c(N)n2)cc1 | -20 | 61* | -13 | 19 | 12 | 3
O=C(CCn1[nH]c(=O)c2ccccc2c1=O)N1CCOCC1 | 1 | -2 | 7 | 6 | -8 | 1
C/C(N)=C(/C#N)C(=O)CSc1nnnn1-c1ccc(C)cc1C | -14 | 5 | -12 | 2 | 10 | 6
COc1ccc(C2C(C(C)=O)=C(O)C(=O)N2c2cccnc2)cc1OC (stereo not given) | -31 | -12 | 2 | 8 | 0 | -6
Cc1ccc(C)c(S(=O)(=O)NCc2ccc(C(=O)N3CCC(Cc4ccccc4)CC3)cc2)c1 | -33 | -2 | -6 | 0 | 9 | 8
Cc1ccc(CO/N=C\Cc2snc(Sc3ncc(C(F)(F)F)cc3Cl)c2C#N)cc1 | -12 | -4 | -7 | 60* | 6 | 1
CCn1c(CSc2nc3ccccc3s2)nnc1SCC(=O)c1ccc(O)c(O)c1 | 17 | -3 | -44 | -2 | 46* | 0
O=C(c1ccco1)[C@@H]1[C@@H]2C(=O)N(c3ccccc3)C(=O)[C@@H]2C2c3ccccc3C=CN21 (stereo not given in full) | -10 | -7 | 2 | 34 | -2 | -4
O=C(c1ccco1)N1CCN(S(=O)(=O)c2ccc3[nH]c(=O)oc3c2)CC1 | -15 | -8 | 8 | 1 | -12 | 4
CCNc1c2c3c(cccc3n(C)c1=O)C(=O)c1ccccc1-2 | -106 | -101 | 7 | 142*[fluorescence artefact?] | -9 | 26*
COCC(=O)N(Cc1cc2cc(OC)ccc2[nH]c1=O)c1ccc(C)cc1 | 15 | -6 | -1 | 1 | 4 | 6
CCOC(=O)C1=C(C)NC(=O)NC1c1ccc(C)o1 (stereo not given) | 18 | 69* | / | 2 | / | -7
O=C(O)CC1C(=O)NCCN1Cc1ccc(F)c(F)c1 (stereo not given) | -14 | 65* | / | 3 | / | -3
O=C(O)CCCN1C(=O)/C(=C/c2ccc(-c3nc4ccccc4s3)o2)SC1=S | -26 | -16 | -38 | 71* | 41* | -5
Cn1c(=O)oc2cc(S(=O)(=O)N3CCN(C(=O)c4ccco4)CC3)ccc21 | -9 | -4 | 10 | 41* | -12 | -2
CN(C1CCCCC1)S(=O)(=O)c1ccc2c(c1)c(=O)c(C(=O)NCCCN1CCCC1)cn2C | -21 | 59* | / | 10 | / | -1
Cc1ccc(NC(=O)CN2C(=O)S/C(=C\c3cccn3-c3cccc(C(=O)O)c3)C2=O)c(C)c1 | 1 | -8 | -48 | -2 | 50* | -9
SMILES | PLK1 PBD inh | PLK1 kinase inh | PTPN22 act | HIV Rev-RRE inh | LYP inh 2 | EphB4 antag
COCCn1c(SCC(=O)Nc2nnc(C)s2)nnc1-c1c[nH]c2ccccc12 | -11 | -8 | -3 | 2 | 0 | -4
Cc1cc(C)cc(C(=O)N2CC(C)OC(C)C2)c1 (stereo not given) | -14 | -5 | 4 | 5 | -5 | 4
COc1ccc(/C=C2/SC(=O)N(NS(=O)(=O)c3ccccc3)C2=S)cc1OC | -9 | -39 | -9 | 11 | 6 | 0
COC(=O)c1cc2ccccn2c2c(C(=O)OC)c(C(=O)OC)cc1-2 | -11 | -3 | -12 | -5 | 12 | -4
Cc1cccc(C)c1NC(=O)Cn1cnc2c(=O)n(C)c(=O)n(C)c21 | 16 | 14 | -16 | 4 | 11 | 11
O=C(CCCCCN1C(=O)C2C3C=CC(C3)C2C1=O)Nc1nccs1 (stereo not given) | -9 | 62* | / | 5 | / | -6
COC(=O)c1sccc1NC(=O)c1ccc(Cl)s1 | -7 | -8 | 2 | 4 | -2 | -7
CO/N=C(\c1nonc1N)N1CCN(c2ccc(Cl)cc2[N+](=O)[O-])CC1 | -20 | -2 | 18 | 4 | -14 | -6
O=C(Nc1c(Cl)cc(Cl)cc1C(=O)NCc1cccnc1)c1ccc(Cl)cc1Cl | 57* | -8 | 2 | 1 | 3 | -10
Cc1ccc(/C=C/C(=O)N2CC(C)CC(C)C2)o1 (stereo not given) | -5 | -9 | -13 | 1 | 15 | 3
Cc1ccc(-c2nnc(N3CCN(C(=O)CN4C(=O)c5ccccc5C4=O)CC3)c3ccccc23)cc1 | 36 | -4 | 5 | 5 | -3 | 9
CC(C)c1nnc(NC(=O)c2cccs2)s1 | -12 | 67* | / | 8 | / | 2
C=CCn1c(SCC(=O)NCc2ccco2)nc2sc3c(c2c1=O)CCCC3 | -20 | -7 | 6 | 4 | -7 | -2
CCOC(=O)c1ccc(NC(=S)NCCc2ccccc2)cc1 | -4 | -10 | -2 | 0 | 6 | 4
CCOC(=O)c1ccc(NC(=S)NCC(O)c2ccccc2)cc1 (stereo not given) | -16 | -2 | -6 | -5 | 10 | 17*
Cc1cc(C(C#N)c2ccccc2)n2ncnc2n1 (stereo not given) | -6 | 53* | 3 | -1 | -6 | -7
Cc1cc(-c2ccccc2)n2ncc(C#N)c2n1 | 24 | 54* | / | 4 | / | 1
COc1cnc(N(C)C)nc1Sc1ccc(Cl)cc1 | -6 | -10 | 1 | 4 | -3 | -5
CN(C)c1ccc(C=C2C(=O)OC(C)(C(C)(C)C)OC2=O)cc1 (stereo not given) | -13 | -16 | 6 | 63* | -8 | -4
COC(=O)CSc1nc(C)cc(Oc2ccccc2)n1 | -4 | 59* | / | 2 | / | -4
O=C(NCCCO)Nc1ccc2nc(-c3ccco3)c(-c3ccco3)nc2c1 | -20 | 52* | -11 | -2 | 13 | 0
COC(=O)c1ccc2c(c1)C(C)(C)C(/C=C/c1ccc(O)cc1)=[N+]2C | -4 | -13 | -6 | 79*[fluorescence artefact?] | 4 | -57
COc1cc(/C=C(\C#N)c2nc3ccc(C)cc3[nH]2)c([N+](=O)[O-])cc1OC | 4 | -14 | -3 | 9 | 6 | -1
